Shown are actives, neighbours in structure and some others; about 2.1% of the full set was active somewhere.
PABP polyA inh = PABP-poly(A) binding inhibition. 290,000 compounds, 1% hits. PABP-poly(A) RNA binding, fluorescence polarization. inhibition, % at 35 µM;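 further: calls also rest on retests at 20 µM and on dose response follow-up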
Target sequence (P11940 whole entry, looked up): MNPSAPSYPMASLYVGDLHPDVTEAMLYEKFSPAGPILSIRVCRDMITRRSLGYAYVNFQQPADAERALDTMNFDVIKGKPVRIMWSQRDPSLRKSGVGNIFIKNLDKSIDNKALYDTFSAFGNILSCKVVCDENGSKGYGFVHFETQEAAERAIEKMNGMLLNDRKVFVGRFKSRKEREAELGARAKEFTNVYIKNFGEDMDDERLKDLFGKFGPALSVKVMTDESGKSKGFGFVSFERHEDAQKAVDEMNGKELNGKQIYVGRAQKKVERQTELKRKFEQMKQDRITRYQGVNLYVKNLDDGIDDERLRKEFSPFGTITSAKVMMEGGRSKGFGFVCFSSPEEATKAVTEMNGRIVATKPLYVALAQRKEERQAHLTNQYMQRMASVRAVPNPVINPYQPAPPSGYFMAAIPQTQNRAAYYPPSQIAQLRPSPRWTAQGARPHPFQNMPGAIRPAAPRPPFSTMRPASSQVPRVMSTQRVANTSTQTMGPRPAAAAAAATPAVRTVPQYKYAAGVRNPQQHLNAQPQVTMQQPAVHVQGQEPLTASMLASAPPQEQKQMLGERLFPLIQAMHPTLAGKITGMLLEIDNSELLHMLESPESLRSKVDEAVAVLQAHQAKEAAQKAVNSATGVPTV
ZTA counter = ZTA (EBV) inhibition in EBNA-1 counter-screen | P03206 | ZTA-DNA binding, fluorescence polarization | inhibition, % at 11 µM | 320,000 compounds, 0.15% hits | AID 2234; in the data active means inhibition above about 33%
NS3 helicase inh = inhibitors of Hepatitis C virus NS3 helicase; NS3 helicase DNA unwinding, Cy5 molecular beacon fluorescence; inhibition, % at 10.9 µM; 290,000 compounds, 0.56% hits; AID 1800;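 active means inhibition above the mean of all tested compounds plus 3 SD, set per campaign, cut at about 35% in these data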
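Compound dosing – single dose, 10.9 µM nominal final, DMSO 0.8% final · System – NS3 helicase fragment of HCV · Buffer or medium – MOPS pH 6.5, MgCl2, DTT, Tween20, BSA · Signal – Cy5 beacon fluorescence read at start and 1 h · Also added – annealed dual-labelled DNA beacon duplex, ATP-started · Schedule – 1 h at 25 °C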
EBNA-1 inh = blocks EBNA-1 binding to DNA | 300,000 compounds, 0.34% hits | inhibition, % at 14.8 µM | EBNA-1 DNA binding, fluorescence polarization; in the data active means inhibition above about 28%
eIF4H inh = inhibitors of RNA binding by human eIF4H | Q15056 | eIF4H fluorescence polarization binding assay | inhibition, % at 35 µM | 290,000 compounds, 0.94% hits | AID 2012;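 further: calls also rest on retests at 20 µM and on dose response follow-up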
MLLE-PAM2 inh = blocks PAM2 peptide binding to the PABP1 MLLE domain; P11940; GST-MLLE / FITC-PAM2 fluorescence polarization; inhibition, % at 20 µM; 360,000 compounds, 0.36% hits; AID 588489; in the data active means inhibition above about 35%, passing the limit was not always enough
EBNA-1 inh conf = EBNA-1 (EBV) inhibition, confirmation. inhibition, % at 14.8 µM. Recombinant EBNA-1 DBD, Cy5-DNA fluorescence polarization. shares compounds with EBNA-1 inh. AID 2292. 830 compounds, 35% hits;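 active means mean inhibition across replicates above a set limit taken from the earlier primary screen, cut at about 28% in these data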
ZTA counter trip = blocks Epstein-Barr virus ZTA in triplicate, EBNA-1 counter-screen | shares compounds with EBNA-1 inh | Zta-ZRE DNA binding, Cy5 fluorescence polarization | inhibition, % at 11.1 µM | 830 tested, under 10 active;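 active means mean inhibition over triplicates above a set limit taken from the primary EBNA-1 screen, cut at about 37% in these data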;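 further: purified full length Zta protein with Cy5 labeled ZRE DNA probe; inhibitors lower polarization by freeing the labeled DNA probe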
A number is an active result; i = inactive; ? = inconclusive; nt = no result shown; + = active, no number; ! = a repeat was not active. Unless noted, how the calls were made is not given here.

SMILES | PABP polyA inh | ZTA counter | NS3 helicase inh | EBNA-1 inh | eIF4H inh | MLLE-PAM2 inh | EBNA-1 inh conf | ZTA counter trip
CC(O)(c1cccnc1)c1nc(-c2ccoc2)cs1 (configuration not stated) | nt | nt | nt | nt | nt | i | nt | nt
O=C(NCC1CCCO1)c1onc(CSc2ccccc2)c1C(=O)O (configuration not stated) | i | i | i | i | i | i | nt | nt
CCCC(=O)N1CCN(S(=O)(=O)c2cc(Cl)ccc2OC)CC1 | i | i | i | i | i | i | nt | nt
C=CCn1c(SCC(=O)NC(=O)NCc2ccco2)nc2sc(CC)cc2c1=O | 28 | i | i | 28 | 84 | i | i | i
Clc1ccc(-c2nnc(CSc3nnc(-c4cccs4)n3Cc3ccccc3)o2)cc1 | i | i | i | i | i | i | nt | nt
O=C1NC[C@H](CC2CCCCC2)N(CCc2cccc(F)c2)C1=O | nt | i | nt | i | nt | i | nt | nt
CC(=O)N1c2ccc(S(=O)(=O)NCC3CCC(C(=O)NC4CCCCC4)CC3)cc2CC1C (configuration not stated) | i | i | i | 41 | i | i | i | i
CC(/C=C1\SC(=S)N(CCC(=O)Nc2ccc(O)cc2)C1=O)=C\c1ccccc1 | i | i | i | 34 | i | i | i | i
O=S(=O)(c1ccccc1)C(/C=N\O)/C=C/c1ccccc1 (configuration not stated) | i | i | i | i | i | i | nt | nt
Nc1nnc(SCC(=O)N2CCCCC2)s1 | i | i | i | i | i | i | nt | nt
Cc1ccn2c(CNCCCn3cccn3)c(C(=O)N3CCCCCC3)nc2c1 | i | i | i | i | i | i | nt | nt
CC1=Nc2ccc(C)cc2/C1=C/c1c(N)n2oc(C)cc2nc1=O | 54! | i | i | 28! | ? | i | 33 | i
CC(=O)Nc1ccc(NC(=O)Cc2sc(-c3cccnc3)nc2-c2ccc(C)cc2)cc1 | i | i | i | 54 | i | i | 52 | i
Nc1nnc(SCC(=O)NC2CCCC2)s1 | i | i | i | i | i | i | nt | nt
N#CC1=C(N)C(C#N)(C#N)[C@H](c2cccnc2)[C@H]2CN(C(=O)OCc3ccccc3)CC=C12 | i | i | i | i | i | i | nt | nt
CCc1ccc(O)c(N=Cc2ccccc2O)c1 | i | i | i | i | i | i | nt | nt
O=C(Cc1cccc2ccccc12)Nc1ccc(-c2cc3ccccc3oc2=O)cc1 | i | i | i | 29 | i | i | i | i
CCOc1ccc(NC(=O)c2cc3ccccc3cc2OC)cc1 | i | i | i | i | i | i | nt | nt
CC1CCN(S(=O)(=O)c2ccc(-c3nnc(SCc4cccnc4)o3)cc2)CC1 | i | i | i | 44 | i | i | i | i
O=C(COc1ccccc1)N=C1SC2CS(=O)(=O)CC2N1Cc1ccccc1 (configuration not stated) | i | i | i | + | i | i | i | i
COc1ccc(Cc2nnc(NC(=O)Nc3ccccc3F)s2)cc1OC | i | i | i | 37 | i | i | 71 | i
Cc1cc(C(=O)N/N=C/c2cc(N=Nc3ccccc3)ccc2O)n[nH]1 | i | i | i | 74.7 | i | i | i | 38.4
CCOc1ccc2nc(SC3CC(=O)N(c4ccccc4)C3=O)sc2c1 (configuration not stated) | i | i | i | 33 | i | i | i | i
Cc1sc2nc(SCC(=O)NCc3ccco3)n(CCc3ccccc3)c(=O)c2c1C | i | i | i | 30 | i | i | i | i
O=C(N/N=C/c1ccc([N+](=O)[O-])o1)c1cc(-c2ccc(-c3ccccc3)cc2)nc2ccccc12 | i | i | i | i | i | i | nt | nt
SMILES | PABP polyA inh | ZTA counter | NS3 helicase inh | EBNA-1 inh | eIF4H inh | MLLE-PAM2 inh | EBNA-1 inh conf | ZTA counter trip
COc1ccc(C2=NO[C@@H]3C(=O)N(c4cccc(C)c4C)C(=O)[C@H]23)cc1OC | i | i | i | i | i | i | nt | nt
CC(/C=C1\SC(=S)N(c2ccc(C(=O)O)cc2)C1=O)=C\c1ccccc1 | i | i | i | 36 | i | i | i | i
COc1ccccc1N(C)S(=O)(=O)c1ccc(C(=O)NC2=NCCS2)cc1 | i | i | i | 45 | i | i | i | i
COC(=O)N/N=C/c1cc(N=Nc2ccccc2)ccc1O | i | i | i | i | i | i | nt | nt
Cc1cc(C(=O)N/N=C/c2ccc(-c3cccc(Br)c3)o2)n[nH]1 | i | i | i | 35.4 | i | i | i | i
COc1ccc(NC(=O)COc2ccc3c(C)cc(=O)oc3c2)cc1S(=O)(=O)N1CCCCC1 | nt | i | nt | 100.8 | nt | i | 66.7 | i
COc1ccc(-n2ncc3c(=O)n(CC(=O)N4c5ccccc5CC4C)cnc32)cc1 (configuration not stated) | i | i | i | 31.1 | i | i | i | i
CCC(Sc1nc(=O)cc(N)n1CCc1ccccc1)C(=O)Nc1cc(C)on1 (configuration not stated) | i | i | i | i | i | i | nt | nt
Cc1nn(-c2ccccc2)c2sc(C(=O)OCn3nnc4ccccc4c3=O)cc12 | i | i | i | 35 | i | i | i | i
O=C(c1ccc(S(=O)(=O)N2CCCCCC2)cc1)N1CCC(CN2C(=O)c3cccc4cccc(c34)C2=O)CC1 | i | i | i | 30 | i | i | i | i
Cc1ccc(/C=C2\SC(=S)N(CCC(=O)NNC(=O)c3ccc(O)cc3)C2=O)cc1 | i | i | i | 29 | i | i | 57 | i
COC(=O)C(OC(=O)c1ccccc1)C(C)Br (configuration not stated) | nt | i | nt | nt | nt | i | nt | nt
CC(C)(C)n1nc(Cc2cccc3ccccc23)c2c(N)ncnc21 | nt | i | nt | i | nt | i | nt | nt
O=c1c2ccccc2nc(SCc2ccccc2)n1Cc1ccco1 | i | i | i | i | i | i | nt | nt
CCCCOc1ccc(C(=O)Nn2c(-c3cccs3)nc3ccccc3c2=O)cc1 | i | i | i | 95.3 | i | i | 40.9 | i
CCCCn1c(-c2csc3ccccc23)n[nH]c1=S | i | i | i | i | i | i | nt | nt
NC(=O)Cn1c(=O)n(-c2ccccc2)c(=O)c2oc3ccccc3c21 | i | i | i | i | i | i | nt | nt
O=C(Oc1ccc(O)cc1)C12CC3CC(CC(C3)C1)C2 | i | i | i | i | i | i | nt | nt
Cc1ccc(/C(N)=N/OC(=O)c2ccc3ccccc3c2)cc1 | i | i | i | 31 | i | i | 42 | i
COc1ccc(CNC(=O)C(C)N2C(=O)NC3(CCCCCCC3)C2=O)cc1 (configuration not stated) | nt | nt | nt | nt | nt | i | nt | nt
CC(C)NC(=O)C(Sc1ccccc1)c1ccccc1 (configuration not stated) | i | i | i | 39 | i | i | i | i
COc1ccc(/C=C2\SC(=S)N(CCC(=O)Nc3ccccc3C(=O)O)C2=O)cc1 | i | i | i | i | i | i | nt | nt
CNC(=O)/C(C#N)=c1\s/c(=C/C(=O)OC)c(=O)n1-c1ccccc1 | i | i | i | i | i | i | nt | nt

Compound activity (PubChem)
